Laboratory results as given in article PMC12583737 (Nature Communications, 2025).

Legend:
[1] = tested on: SMARCA2-nanoLuc and FBXO22-HaloTag; assay: SMARCA2/FBXO22 NanoBRET ternary complex assay in FBXO22 knockout HCC515 cells; type: cell-based; details: FBXO22 knockout HCC515, overnight, 10 µM MLN4924
How it was run: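 FBXO22-knockout HCC515 cells were transiently co-transfected with SMARCA2-NanoLuc and FBXO22-HaloTag at a 1:20 ratio (FuGENE HD). They were replated next day at 25,000 per well with or without HaloTag 618 ligand and left overnight. Cells were pretreated 1 h with 10 µM MLN4924, which was kept throughout, then dosed with test compound or a control PROTAC for 24 h. Emissions at 460/618 nm were read 10 min after substrate. Ratio ×1000 gave mBU, with the no-ligand value subtracted. Mean ± sd, n = 2–6.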

V5-tagged FBXO22 = assay: Cellular thermal stability shift assay; type: binding; details: lysates of HCC515 expressing V5-tagged FBXO22
How it was run: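 It got 10 µM neddylation inhibitor for 10 min, then compound or DMSO for 30 min at room temperature. Aliquots were heated 3 min across 38–71 °C in 3-degree steps and cleared at 20,000 g. Soluble V5-FBXO22 was read by anti-V5 immunoblot.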

Row | SMILES | BRET signal (ternary complex SMARCA2/FBXO22) [1] | thermal stability of FBXO22 (V5-tagged FBXO22)
1 | Cc1ncsc1-c1ccc([C@H](C)NC(=O)[C@@H]2C[C@@H](O)CN2C(=O)[C@@H](c2cc(N3CCC(CN4CCC(OC5CC(Oc6cc(N7C8CCC7CN(c7cc(-c9ccccc9O)nnc7N)C8)ccn6)C5)CC4)CC3)no2)C(C)C)cc1 (some centres unmarked) [Compound A947] | not observed | 
2 | Nc1nnc(-c2ccccc2O)cc1N1CC2CCC(C1)N2c1ccnc(F)c1 [Compound 7] |  | not observed
